Screening results deposited in PubChem by several laboratories.
Apaf-1 inh: human Apaf-1 inhibition; reconstituted apoptosome caspase-3 activity, DEVD-Rh110 fluorescence; inhibition, % at 20 µM; 330,000 tested, 0.71% active; active = inhibition of at least 40% at 20 µM;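 note: plate controls were DMSO wells for no effect and DEVD-CHO caspase inhibitor wells for full effect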
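Assay system – apoptosome proteins · Medium – Hepes buffer, pH 7.5 · Also added – cytochrome c with DEVD-Rh110 · Timing – 30 min compound preincubation, 50 min activation, room temperature · Detection – Rh110 fluorescence, excitation 480 nm, emission 540 nm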
TDP2 absorb: blocks human TDP2 phosphodiesterase activity | AID 720702 | O95551 | inhibition, % at 12.8 µM | 370,000 tested, 0.34% active | recombinant TDP2, T5PNP hydrolysis, p-nitrophenol absorbance 415 nm;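 active = inhibition above the mean of all tested compounds plus 3 SD, set per campaign, cut at about 25% in these data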;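 note: 0% = DMSO with enzyme and 100% = buffer with substrate but no TDP2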
Target sequence (O95551 whole entry, looked up): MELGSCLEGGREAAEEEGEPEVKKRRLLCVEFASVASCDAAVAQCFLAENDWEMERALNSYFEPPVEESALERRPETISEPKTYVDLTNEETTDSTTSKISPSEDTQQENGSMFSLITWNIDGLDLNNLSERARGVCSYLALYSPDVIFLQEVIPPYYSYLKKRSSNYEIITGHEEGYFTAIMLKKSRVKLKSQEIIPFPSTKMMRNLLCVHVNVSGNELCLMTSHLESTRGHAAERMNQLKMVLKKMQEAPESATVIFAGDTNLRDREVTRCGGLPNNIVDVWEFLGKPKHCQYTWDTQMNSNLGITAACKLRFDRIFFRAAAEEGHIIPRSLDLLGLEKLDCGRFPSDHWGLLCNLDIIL
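Incubation: 2 h at 37 °C; Test system: recombinant human TDP2; Quantity: enzyme 120 nM; Read-out basis: percent inhibition; Medium: 50 mM Tris-HCl pH 7.5 with Mg2+, KCl, DTT, BSA; Repeats: single replicate; Compound: 12.8 µM single point, 1% DMSO; Signal: epi absorbance; Reagent: 5 mM T5PNP chromogenic substrate; Benchmarks: no-enzyme high, DMSO-plus-enzyme low.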
PAFAH2 FP inh: inhibitors of human PAFAH2; Q99487; recombinant PAFAH2, FP-rhodamine activity probe, fluorescence polarization; inhibition, % at 3.39 µM; 340,000 tested, 0.99% active; AID 492956;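 active = inhibition above the mean over all tested compounds plus 3 SD, cut at about 30% in these data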;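 note: inhibitors block probe labeling of enzyme so polarization drops; 0% = enzyme with DMSO and 100% = wells lacking PAFAH2 protein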
PAFAH1B3 inh: blocks human PAF acetylhydrolase 1B catalytic subunit 3. Q15102. recombinant PAFAH1B3, FP-rhodamine probe, fluorescence polarization. inhibition, % at 3.39 µM. 340,000 tested, 0.28% active;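 active = inhibition above the screen-wide average of all tested compounds plus 3 SD, cut at about 25% in these data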;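 note: 0% = enzyme with DMSO only and 100% = wells lacking PAFAH1B3 protein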
PAFAH1B2 FP inh: inhibitors of human PAFAH1B2; recombinant PAFAH1B2, FP-rhodamine activity probe, fluorescence polarization; inhibition, % at 3.39 µM; 340,000 tested, 1.2% active;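 active = inhibition above the mean of all tested compounds plus 3 SD, cut at about 24% in these data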;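 note: 0% = enzyme with DMSO and 100% = wells lacking PAFAH1B2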
Target sequence (P68402 whole entry, looked up): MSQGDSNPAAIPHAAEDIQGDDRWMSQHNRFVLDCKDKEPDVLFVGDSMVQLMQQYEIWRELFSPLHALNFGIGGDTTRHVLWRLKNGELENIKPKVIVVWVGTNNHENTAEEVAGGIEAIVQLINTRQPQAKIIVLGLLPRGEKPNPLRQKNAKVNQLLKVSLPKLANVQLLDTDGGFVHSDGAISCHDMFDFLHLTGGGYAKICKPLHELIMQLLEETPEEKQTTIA
Apaf-1 inh conf: Apaf-1 inhibition, single-dose confirmed | inhibition, % at 20 µM | 1,800 tested, 25% active | reconstituted apoptosome, caspase-3 DEVD-Rh110 fluorescence | shares compounds with Apaf-1 inh;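 active = mean inhibition of at least 40% at 20 µM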;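 note: plate controls were DMSO wells for no effect and DEVD-CHO caspase inhibitor control wells for full effect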
Rh110 quench: Rh110 signal interference in Apaf-1 inhibitor counter-screen | shares compounds with Apaf-1 inh | Rh110 fluorescence interference, quenched caspase reaction | activation (fluorescence interference), % at 20 µM | 1,800 tested, under 10 active;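 active = signal rise of 40% or more at 20 µM, treated as a fluorescence artifact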
Apaf1 inh interf: counter-screen for Apaf-1 inhibitors: fluorescence interference, dose response. fluorescence interference counterscreen, Apaf-1 assay format. IC50, µM. 460 tested, under 10 active. shares compounds with Apaf-1 inh; call rule not given here
* = called active by the depositor; · = not tested or not shown. Most compounds without a hit are left out; they make up all but 2.3% or so of the library.

SMILES	Apaf-1 inh	TDP2 absorb	PAFAH2 FP inh	PAFAH1B3 inh	PAFAH1B2 FP inh	Apaf-1 inh conf	Rh110 quench	others
O=[N+]([O-])c1ccc(CN2CCCCCC2)cc1	-15	-7	-6	6	7	·	·
Cc1cc(C(=O)N/N=C/c2c(C)[nH]n(-c3ccccc3)c2=O)n[nH]1	77*	-6	9	10	0	80*	2	Apaf1 inh interf=>100
CCc1ccc(NC(=O)[C@H](Cc2c[nH]c3ccccc23)NC(=O)[C@@H]2Cc3ccccc3CN2)cc1	41*	9	-7	2	2	18	1
C=CCc1cccc(/C=N/NC(=O)CNc2ccccc2OC)c1O	24	-14	11	8	4	·	·
Cc1ccc(C(=O)NC(=S)Nc2cccc3nsnc23)cc1	59*	-3	-5	7	3	16	22
CC(=O)C1=C(O)C(=O)N(CCc2c[nH]c3ccccc23)C1c1ccco1 (stereo not drawn)	43*	7	5	3	2	-1	5
COc1ccc(N)cc1-n1c(C)ccc1C	84*	-8	-1	15	-2	24	-2
CN(CCO)c1nc(N)c2c(N)nc3c(c2c1C#N)CC(=O)N3Cc1cccs1	77*	-4	6	10	8	15	4
COc1ccc(/C=N/Nc2cc(N(C)C)nc(N(C)C)n2)cc1	97*	2	7	2	9	95*	4	Apaf1 inh interf=>100
N#Cc1c(N)n(CCc2ccc(F)cc2)c2nc3ccccc3nc12	82*	0	-2	7	4	19	10
CCN=C1NC(c2ccc(C(F)(F)F)cc2)C(C(=O)OC)=C(C)N1Cc1ccccc1C(F)(F)F (stereo not drawn)	·	-4	·	·	·	·	·
COC(=O)[C@]12C[C@H](CC(=O)N3CCSCC3)C(=O)N(Cc3ccccc3)C1=C[C@H](C(C)C)O[C@@H]2C1CC1	·	-1	·	·	·	·	·
CC[C@@H](C)[C@@H]1CN([C@@H](CN2CCC[C@H]2CN2C(N)=NC[C@H]2C(C)C)C(C)C)C(=N)N1CCc1ccc(Cl)c(Cl)c1	51*	·	7	6	4	16	6
CC(=O)N=Cc1c(C)c(C#N)c(=O)n(C)c1O	44*	21	-4	2	3	-2	-1
CCOc1ccc(OCCSc2ccc(S(=O)(=O)N3CCN(C)CC3)cn2)cc1	55*	-7	-1	5	4	18	5
C[C@@H]1C=CCCO[C@]12C(=O)N(Cc1ccc(Br)cc1)c1cccc(Br)c12	·	5	·	·	·	·	·
COc1ccc2ccccc2c1-c1c(C(=O)c2ccc(Br)cc2)[nH]c(N)c1C(=O)NC1CCCCC1	·	-7	·	·	·	·	·
CC(C)(C)C(=O)c1c(N)[nH]c(C(=O)c2ccccc2)c1-c1ccc([N+](=O)[O-])cc1	·	5	·	·	·	·	·
O=C(COC(=O)c1ccccc1)NC(=O)NC1CCCC1	7	13	23	4	3	·	·
C[C@H]1[C@@H](NCC2CCCCC2)CC[C@@]23CCCN2C(=O)CCC[C@@H]13	·	4	·	·	·	·	·
O=C(OCC(=O)c1ccc[nH]1)c1ccc(C(F)(F)F)cc1	8	0	3	11	0	·	·
CCN1CCN(c2ccc(S(=O)(=O)N3CCCCC3)cc2NC(=O)/C=C/c2ccc(OC(F)F)cc2)CC1	52*	-9	-2	1	-7	9	4
CSC1=NSC2=NC(=O)/C(=C\c3coc4ccccc4c3=O)C(=N)N12	·	-2	26	2	10	·	·
Cc1ccc(-c2cc(-c3nnc(SCC(=O)N4c5ccccc5Sc5ccc(Cl)cc54)n3N)[nH]n2)cc1	·	-1	·	·	·	·	·
C[C@H](NS(=O)(=O)c1ccc(Cl)cc1)C(=O)OCC(=O)NC(=O)Nc1ccc2c(c1)OCCO2	10	-6	9	5	5	·	·
SMILES	Apaf-1 inh	TDP2 absorb	PAFAH2 FP inh	PAFAH1B3 inh	PAFAH1B2 FP inh	Apaf-1 inh conf	Rh110 quench	others
CC(C)CN1C(=O)[C@@]2(CC(=O)N(C)C2c2ccccc2)c2cc(-n3cc(CO)nn3)ccc21 (stereo partly drawn)	·	-10	·	·	·	·	·
COc1ccc(C[C@H]2CN3C(=NC[C@@H]3Cc3ccccc3)N2CCNC(=O)c2ccc(C)c(Br)c2)cc1	65*	·	-1	1	5	34	-17
COc1ccc(-c2cc(-c3ccc(F)cc3)nc(N3CCN(C)CC3)n2)cc1	65*	-7	-3	-1	1	6	9
COC(=O)c1ccc(C(c2c(C)[nH][nH]c2=O)c2c(C)[nH][nH]c2=O)cc1	12	-5	5	3	1	·	·
O=C(N[C@H](C(=O)N1CCC[C@H]1C(=O)NCCc1ccccc1Cl)c1ccccc1)c1cccs1	·	-4	·	·	·	·	·
Cc1nnc(SCC(=O)Nc2sc3c(c2C#N)CCCC3)[nH]c1=O	10	2	8	4	4	·	·
C[C@@H]1CC(=O)NN=C1c1ccc(NN=C(C#N)C#N)cc1	·	1	·	·	·	·	·
CCc1ccc(OCC(=O)N/N=C2\CC(=O)c3ccccc32)cc1	84*	·	-1	12	7	54*	10	Apaf1 inh interf=>100
CC(C)COc1ccc(C(=O)Nc2scc(-c3ccc(Cl)cc3Cl)c2C(N)=O)cc1	45*	3	-14	-3	-4	20	8
Cc1ccc(-n2nc3ccc(N)cc3n2)c(C)c1	68*	12	3	7	1	32	14
CCOC(=O)C1=C(C(=O)OCC)C2N(Cc3ccc(Br)cc3)c3ccccc3[C@@]23C[C@@H](C(=O)OC)N(S(=O)(=O)c2ccc(Br)cc2)C3=N1 (stereo partly drawn)	·	7	·	·	·	·	·
